Experimental data reported in ChEMBL document CHEMBL4715780, “Biological evaluation of tetracationic compounds based on two 1,4-diazabicyclo[2.2.2]octane moieties connected by different linkers” (Bioorg Med Chem, 2016).

Tests used:
Staphylococcus aureus [1] = experiment: Bactericidal activity against […] Staphylococcus aureus ATCC 25923 assessed as reduction in colony forming unit at 5 ug/ml measured at 4 hrs by time kill assay relative to control; assay type: functional; set-up: scale not given: the % may be the effect or the level left; conditions: dose 5 µg/ml
Procedure, shortened: (§1)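 S. aureus overnight culture was adjusted in MHB to ~8 × 10⁵ CFU/mL. Compound was added and the mixture incubated at 37 °C with shaking (580 rpm) for 22 h. Aliquots were plated for colony counts at 2, 4, 6, 8 and 22 h, with a quantification limit of 100 CFU/mL. Runs were done in triplicate.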

[2] = Selectivity index, ratio of CC50 for HEK293T cells assessed as reduction in cell viability measured after 24 hrs by MTT assay to MIC for Pseudomonas aeruginosa ATCC 9027 assessed as bacterial growth inhibition by CLSI protocol based serial microdilution method; assay type: toxicity; conditions: human, read-out: Selectivity Index
[3] = Selectivity index, ratio of CC50 for HEK293T cells assessed as reduction in cell viability measured after 24 hrs by MTT assay to MIC for Candida albicans CEMTC 34 assessed as bacterial growth inhibition by CLSI protocol based serial microdilution method; assay type: toxicity; conditions: human, read-out: Selectivity Index
Procedure, shortened: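 SI = CC₅₀ (HEK293T) / MIC. HEK293T cells were seeded at 20,000/well overnight, then exposed to 10–250 µg/mL in IMDM with 10% FBS for 24 h. MTT was added for 4 h, solubilised with SDS-HCl, and read at 570 nm; duplicates, ≥2 independent runs. MIC came from two-fold dilutions in Sabouraud dextrose broth at ~5 × 10⁵ CFU/mL, 37 °C with shaking, read at 595 nm, in duplicate.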

Staphylococcus aureus [4] = experiment: Antibacterial activity against methicillin-resistant Staphylococcus aureus CEMTC 675 assessed as concentration required to inhibit visible growth by CLSI protocol based serial microdilution method; assay type: functional
Staphylococcus aureus [5] = experiment: Bactericidal activity against […] Staphylococcus aureus ATCC 25923 assessed as colony forming unit at 2.5 ug/ml measured at 22 hrs by time kill assay (reference value: 2.9 x 10^9 CFU/ml); assay type: functional; conditions: dose 2.5 µg/ml; procedure, shortened: as §1
Escherichia coli = experiment: Antibacterial activity against Escherichia coli ATCC 25922 assessed as bacterial growth inhibition by CLSI protocol based serial microdilution method; assay type: functional
Staphylococcus aureus [6] = experiment: Bactericidal activity against […] Staphylococcus aureus ATCC 25923 assessed as reduction in colony forming unit at 2.5 ug/ml measured at 2 hrs by time kill assay relative to control; assay type: functional; set-up: scale not given: the % may be the effect or the level left; conditions: dose 2.5 µg/ml; procedure, shortened: as §1

In the case of `CCCCCCCCCCCC[N+]12CC[N+](Cc3ccccc3C[N+]34CC[N+](CCCCCCCCCCCC)(CC3)CC4)(CC1)CC2`, the Activity (Staphylococcus aureus [1]) was 99.9%, the selectivity ratio at 24 h [2] was 3 and the selectivity ratio at 24 h [3] was 1. For the same compound, the MBC (Staphylococcus aureus [4]) was 1 µg/mL, the Activity (Staphylococcus aureus [5]) was <100 CFU/ml and the MIC (Escherichia coli) was 1.6 µg/mL. For the same compound, the Activity (Staphylococcus aureus [6]) was “>=99%”.
In the case of `CCCCCCCCCCCC[N+]12CC[N+](CCC[N+]34CC[N+](CCCCCCCCCCCC)(CC3)CC4)(CC1)CC2`, the selectivity ratio at 24 h [2] was 4, the MBC (Staphylococcus aureus [4]) was 1 µg/mL and the Activity (Staphylococcus aureus [5]) was <100 CFU/ml. It also gave an MIC (Escherichia coli) of 1.6 µg/mL.
